Measurements taken from ChEMBL document CHEMBL3244395, “Antimycotic imidazoles. 2. Synthesis and antifungal properties of esters of 1-[2-hydroxy(mercapto)-2-phenylethyl]-1H-imidazoles” (J Med Chem, 1978).

Tests used:
Epidermophyton floccosum = assay: Antifungal activity against Epidermophyton floccosum assessed as lowest concentration required for total inhibition broth dilution assay; type: functional; details: read-out: MIC100
How it was run: (§1)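 Broth dilution against dermatophytes, C. albicans ATCC 10231 and 14053, and C. neoformans. The end point is the lowest concentration with total inhibition. "<" marks the lowest level tested, and ">" marks partial growth at that dilution.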

Candida albicans [1] = assay: Antifungal activity against Candida albicans ATCC 14053 assessed as lowest concentration required for total inhibition by broth dilution assay; type: functional; details: read-out: MIC100; how it was run: as §1
[2] = Lipophilic-hydrophilic balance, Rm of the compound assessed as change in compound Rm to miconazole Rm by reverse-phase TLC method; type: physicochemical; details: silicone oil-impregnated silica gel, MeCN-H2O-AcOH
Cryptococcus neoformans = assay: Antifungal activity against Cryptococcus neoformans assessed as lowest concentration required for total inhibition by broth dilution assay; type: functional; details: read-out: MIC100; how it was run: as §1
[3] = test system: Trichophyton mentagrophytes; assay: Antifungal activity against Trichophyton mentagrophytes assessed as lowest concentration required for total inhibition broth dilution assay; type: functional; details: read-out: MIC100; how it was run: as §1
Candida albicans [4] = assay: Antifungal activity against Candida albicans ATCC 10231 assessed as lowest concentration required for total inhibition by broth dilution assay; type: functional; details: read-out: MIC100; how it was run: as §1
Nannizzia gypsea = assay: Antifungal activity against Microsporum gypseum assessed as lowest concentration required for total inhibition broth dilution assay; type: functional; details: read-out: MIC100; how it was run: as §1
Enterococcus faecalis = assay: Antibacterial activity against Streptococcus faecalis ATCC 14506 assessed as lowest concentration required for total inhibition by broth microdilution assay; type: functional; details: for MIC: read-out: MIC100
How it was run: (§2)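 Broth microdilution against the listed ATCC […] strains. The value is the lowest concentration giving total inhibition. "<" marks the lowest level tested, and ">" marks partial growth at that dilution.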

Staphylococcus aureus = assay: Antibacterial activity against Staphylococcus aureus ATCC 12600 assessed as lowest concentration required for total inhibition by broth microdilution assay; type: functional; details: for MIC: read-out: MIC100; how it was run: as §2
Cutibacterium acnes = assay: Antibacterial activity against Corynebacterium acnes ATCC 11828 assessed as lowest concentration required for total inhibition by broth microdilution assay; type: functional; details: for MIC: read-out: MIC100; how it was run: as §2
Pasteurella multocida = assay: Antibacterial activity against Pasteurella multocida ATCC 19427 assessed as lowest concentration required for total inhibition by broth microdilution assay; type: functional; details: for MIC: read-out: MIC100; how it was run: as §2
[5] = test system: Erysipelothrix rhusiopathiae; assay: Antibacterial activity against Erysipelothrix insidiosa ATCC 19414 assessed as lowest concentration required for total inhibition by broth microdilution assay; type: functional; details: for MIC: read-out: MIC100; how it was run: as §2

| Compound | MIC (Epidermophyton floccosum) [µg/mL] | MIC (Candida albicans [1]) [µg/mL] | deltaRm [2] | MIC (Cryptococcus neoformans) [µg/mL] | MIC [3] [µg/mL] | MIC (Candida albicans [4]) [µg/mL] | MIC (Nannizzia gypsea) [µg/mL] | MIC100 (Enterococcus faecalis) [µg/mL] | MIC100 (Staphylococcus aureus) [µg/mL] | MIC100 (Cutibacterium acnes) [µg/mL] | MIC100 (Pasteurella multocida) [µg/mL] | MIC100 [5] [µg/mL] | MIC (Enterococcus faecalis) [µg/mL] | MIC (Staphylococcus aureus) [µg/mL] | MIC (Cutibacterium acnes) [µg/mL] | MIC (Pasteurella multocida) [µg/mL] | MIC [5] [µg/mL] |
| --- | --- | --- | --- | --- | --- | --- | --- | --- | --- | --- | --- | --- | --- | --- | --- | --- | --- |
| CCCCCCC(=O)OC(Cn1ccnc1)c1ccc(Cl)cc1Cl.O=[N+]([O-])O (stereo not drawn) | < 0.1 | 100 | -0.16 | 3 | 30 | 100 | 30 |  |  |  |  |  |  |  |  |  |  |
| GENTAMICIN |  |  |  |  |  |  |  | 30 | 1 | 1 | < 0.1 | 30 |  |  |  |  |  |
| O=C(/C=C/c1ccccc1)SC(Cn1ccnc1)c1ccc(Cl)cc1Cl.O=[N+]([O-])O (stereo not drawn) | < 0.1 | 10 | -0.08 | < 1 | 10 | 10 | 30 |  |  |  |  |  |  |  |  |  |  |
| CCCCOC(=O)SC(Cn1ccnc1)c1ccc(Cl)cc1Cl.O=[N+]([O-])O (stereo not drawn) | < 0.1 | 30 | -0.14 | < 0.3 | 10 | 30 | 30 |  |  |  |  |  |  |  |  |  |  |
| O=C(O)C(=O)O.S=C(OCc1ccccc1)SC(Cn1ccnc1)c1ccc(Cl)cc1Cl (stereo not drawn) | < 0.1 | 10 | -0.21 | < 0.3 | 1 | 30 | 10 |  |  |  |  |  |  |  |  |  |  |
| O=C(OC(Cn1ccnc1)c1ccc(Cl)cc1Cl)c1ccc(Cl)cc1Cl.O=[N+]([O-])O (stereo not drawn) | < 0.1 | 300 | -0.24 | 3 | 30 | 300 | 30 |  |  |  |  |  |  |  |  |  |  |
| O=C(SC(Cn1ccnc1)c1ccc(Cl)cc1Cl)c1ccccc1Cl.O=[N+]([O-])O (stereo not drawn) | < 0.1 | 30 | -0.35 | < 1 | 10 | 30 | 10 |  |  |  |  |  | 30 | 10 | > 100 | 1 | 100 |
| CCCCCCOC(=O)OC(Cn1ccnc1)c1ccc(Cl)cc1Cl.O=[N+]([O-])O (stereo not drawn) | < 0.3 | 100 | -0.17 | 30 | 30 | 100 | 30 |  |  |  |  |  |  |  |  |  |  |
| CCCSC(=O)OC(Cn1ccnc1)c1ccc(Cl)cc1Cl.O=C(O)C(=O)O (stereo not drawn) | < 0.1 | 300 |  | 3 | 30 | 300 | 30 |  |  |  |  |  |  |  |  |  |  |
| O=C(Cc1ccc(Cl)cc1)OC(Cn1ccnc1)c1ccc(Cl)cc1Cl.O=[N+]([O-])O (stereo not drawn) | < 0.1 | 100 | -0.41 | 3 | 30 | 100 | 100 |  |  |  |  |  |  |  |  |  |  |
| O=C(Cc1ccc(F)cc1)SC(Cn1ccnc1)c1ccc(Cl)cc1Cl.O=[N+]([O-])O (stereo not drawn) | < 0.1 | 100 |  | < 1 | 30 | 100 | 30 |  |  |  |  |  |  |  |  |  |  |
| CC(C)(C)SC(=O)SC(Cn1ccnc1)c1ccc(Cl)cc1Cl.O=[N+]([O-])O (stereo not drawn) | < 0.1 | 30 | 0.05 | 3 | 3 | 30 | 10 |  |  |  |  |  | 10 | 3 | 100 | 1 | 100 |
| CC(C)(C)c1ccc(C(=O)OC(Cn2ccnc2)c2ccc(Cl)cc2Cl)cc1.O=C(O)C(=O)O (stereo not drawn) | 1 | 10 | 0.16 | 3 | 10 | 10 | 10 |  |  |  |  |  |  |  |  |  |  |
| CCCCCCCCCCCC(=O)OC(Cn1ccnc1)c1ccc(Cl)cc1Cl.O=[N+]([O-])O (stereo not drawn) | 1 | > 300 | 1.1 | < 1 | > 100 | > 300 | > 100 |  |  |  |  |  | 100 | 10 | > 100 | 1 | 10 |
| CC(=O)SC(Cn1ccnc1)c1ccc(Cl)cc1Cl.O=[N+]([O-])O (stereo not drawn) | 1 | 300 |  | 10 | 100 | 300 | 100 |  |  |  |  |  |  |  |  |  |  |
| CC(C)COC(=S)SC(Cn1ccnc1)c1ccc(Cl)cc1Cl.O=[N+]([O-])O (stereo not drawn) | < 0.1 | 10 | 0.17 | < 0.3 | 3 | 30 | 3 |  |  |  |  |  |  |  |  |  |  |
| O=C(Cc1ccccc1)SC(Cn1ccnc1)c1ccc(Cl)cc1Cl.O=[N+]([O-])O (stereo not drawn) | < 0.1 | 100 | -0.43 | < 1 | 30 | 100 | 30 |  |  |  |  |  |  |  |  |  |  |
| O=C(Sc1ccccc1)SC(Cn1ccnc1)c1ccc(Cl)cc1Cl.O=[N+]([O-])O (stereo not drawn) | < 0.1 | 100 | -0.02 | < 1 | 10 | 100 | 3 |  |  |  |  |  | 30 | 10 | > 100 | 3 | 100 |
| O=C(/C=C/c1ccc(Cl)cc1)OC(Cn1ccnc1)c1ccc(Cl)cc1Cl.O=[N+]([O-])O (stereo not drawn) | < 0.1 | > 300 |  | < 1 | 10 | > 300 | 10 |  |  |  |  |  |  |  |  |  |  |
| CCCCCOC(=S)SC(Cn1ccnc1)c1ccc(Cl)cc1.O=C(O)C(=O)O (stereo not drawn) | 0.3 | 30 | 0.22 | 3 | 10 | 30 | 3 |  |  |  |  |  |  |  |  |  |  |
| Cc1ccc(C(=O)SC(Cn2ccnc2)c2ccc(Cl)cc2Cl)cc1.O=[N+]([O-])O (stereo not drawn) | < 0.1 | 10 | -0.09 | < 1 | 10 | 10 | 30 |  |  |  |  |  |  |  |  |  |  |
| CCCCCCCCOC(=O)OC(Cn1ccnc1)c1ccc(Cl)cc1Cl.O=[N+]([O-])O (stereo not drawn) | < 0.1 | 30 | 0.4 | 3 | 10 | 300 | 10 |  |  |  |  |  |  |  |  |  |  |
| CC(C)OC(=S)SC(Cn1ccnc1)c1ccc(Cl)cc1Cl.O=[N+]([O-])O (stereo not drawn) | < 0.1 | 30 | -0.14 | < 0.3 | 10 | 100 | 10 |  |  |  |  |  |  |  |  |  |  |
| O=C(Cc1ccc(Cl)cc1)SC(Cn1ccnc1)c1ccc(Cl)cc1Cl.O=[N+]([O-])O (stereo not drawn) | < 0.1 | 100 |  | < 1 | 30 | 100 | > 30 |  |  |  |  |  |  |  |  |  |  |
| O=[N+]([O-])O.S=C(OC1CCCCC1)SC(Cn1ccnc1)c1ccc(Cl)cc1Cl (stereo not drawn) | < 0.1 | 3 | 0.43 | < 1 | 3 | 3 | 3 |  |  |  |  |  |  |  |  |  |  |
